Activity calls are given as the source filed them. The calls are words filed in the database; no cut-off is given here.
Test system: Influenza A virus
Experiment: Antiviral activity against Influenza A virus H5N1 pseudovirus harboring IAV (A/Thailand/Kan353/2004(H5N1))-HA/IAV (A/Thailand/Kan353/2004(H5N1))-NA/HIV core plasmids infected in MDCK cells assessed as pseudovirus neutralization incubated for 30 mins with virus followed by viral infection and measured after 48 hrs by luciferase reporter gene assay
Format: functional, organism-based
Procedure, shortened: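 Pseudovirus incubated with varying compound concentrations for 30 min at 37 °C, then added to MDCK cells for 48 h. Lysates read for luciferase activity; VSV-G pseudovirus run as control.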

Q: How did the Activity turn out when CC/C=C1/C=CC(=O)[C@@H](O)[C@]12C(=O)N(OC)[C@@](C)(OC)[C@@H]2O was run?
A: inactive

From ChEMBL document CHEMBL4382263, “Spirostaphylotrichin X from a Marine-Derived Fungus as an Anti-influenza Agent Targeting RNA Polymerase PB2” (J Nat Prod, 2018)
